Active and inactive are the calls of the source. The rule behind the calls is not given here.
How the values were obtained:
LOX IMVI = test: Growth inhibition of human LOXIMVI cells at 10 uM incubated for 48 hrs by sulforhodamine B assay; format: functional, cell-based
In short: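 NCI 60-line panel, single 10 μM dose. Cells were grown in RPMI-1640 with 5% FBS and 2 mM L-glutamine and pre-incubated 24 h before compound addition (DMSO stock). Exposure was 48 h at 37 °C, 5% CO2. Cells were fixed with cold TCA (10% final), stained with 0.4% SRB, bound dye dissolved in 10 mM Tris base, A515 read. Growth was taken relative to time-zero and untreated control plates.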

SK-MEL-2 = test: Growth inhibition of human SK-MEL-2 cells at 10 uM incubated for 48 hrs by sulforhodamine B assay; format: functional, cell-based
In short: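 NCI-60 single-dose screen at 10 µM for 48 h. Cells were grown in RPMI-1640 with 5% FBS and 2 mM L-glutamine and preincubated 24 h before compound. Time-zero plates were TCA-fixed at compound addition. After exposure, cells were TCA-fixed, stained with SRB and read at 515 nm. Percentage growth was calculated against time-zero and untreated-control absorbances.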

BT-549 = test: Growth inhibition of human BT549 cells at 10 uM incubated for 48 hrs by sulforhodamine B assay; format: functional, cell-based
In short: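 NCI 60-cell-line screen at a single 10 µM dose. Cells in RPMI-1640 with 5% FBS and 2 mM L-glutamine, pre-incubated 24 h, then treated for 48 h at 37 °C. TCA fixation, sulforhodamine B staining, absorbance at 515 nm. Percentage growth calculated against time-zero and untreated controls.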

Candida albicans = test: Growth inhibition of Candida albicans ATCC 10231 at 31.25 ug/ml incubated for 48 hrs under dark condition by broth microdilution method relative to control; format: functional; conditions: ATCC 10231, 48 h, read-out: GI
In short: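 CLSI M27-A3 broth microdilution in RPMI-1640, DMSO ≤1%. Inoculum 1-5 × 10^3 CFU/mL. Incubated 48 h at 30 °C, dark. % inhibition = 100 − (OD405 test − sterility control)/(OD405 growth control − sterility control), with growth and sterility control wells. Triplicate.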

Row | SMILES | growth inhibition (GI) (LOX IMVI) | growth inhibition (GI) (SK-MEL-2) | growth inhibition (GI) (BT-549) | inhibition of growth at 31.25 µg/mL (Candida albicans) [%]
1 | COc1ccc(C2=NN(c3ccccc3)C(c3cccc(Nc4ccnc5cc(Cl)ccc45)c3)C2)cc1 (stereo unspecified) | inactive | inactive | inactive | 13.4
2 | Clc1ccc(C2=NN(c3cc(Cl)cc(Cl)c3)C(c3cccc(Nc4ccnc5cc(Cl)ccc45)c3)C2)cc1 (stereo unspecified) | inactive | inactive | inactive | 13.6
3 | COc1ccc(C2=NN(c3ccc(Cl)cc3)C(c3cccc(Nc4ccnc5cc(Cl)ccc45)c3)C2)cc1 (stereo unspecified) | inactive | inactive | inactive | 1.19
4 | Clc1ccc(C2=NN(c3ccc(Cl)cc3)C(c3cccc(Nc4ccnc5cc(Cl)ccc45)c3)C2)cc1 (stereo unspecified) | inactive | inactive | inactive | 7.02

Source: ChEMBL document CHEMBL4038284, “Synthesis of novel quinoline-based 4,5-dihydro-1H-pyrazoles as potential anticancer, antifungal, antibacterial and antiprotozoal agents” (Eur J Med Chem, 2017)
